How the values were obtained:
B1 bradykinin receptor [1] = biological target: T1, B1 bradykinin receptor (Homo sapiens, UniProt P46663); experiment: Antagonist activity at human cloned B1 receptor expressed in african green monkey COS7 cells by calcium mobilization assay; type: functional, cell-based, COS-7
T1 sequence (P46663 whole entry): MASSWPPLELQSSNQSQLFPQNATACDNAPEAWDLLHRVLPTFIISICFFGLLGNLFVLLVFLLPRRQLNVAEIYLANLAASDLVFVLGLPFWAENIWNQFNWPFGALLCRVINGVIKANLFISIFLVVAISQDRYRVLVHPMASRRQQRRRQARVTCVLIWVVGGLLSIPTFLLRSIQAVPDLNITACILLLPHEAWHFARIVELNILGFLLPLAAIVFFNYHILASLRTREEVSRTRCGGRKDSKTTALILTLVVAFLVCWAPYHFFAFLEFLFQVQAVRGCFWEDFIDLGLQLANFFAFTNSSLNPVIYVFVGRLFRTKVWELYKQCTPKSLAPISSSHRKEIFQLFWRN
In short: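 Cos-7 cells (DMEM, 10% FBS, 37 °C, 6% CO2) transiently electroporated with 16 µg human B1 cDNA plus 50 µg aequorin cDNA, plated 12,000 cells/well and used 2–3 days later. Compounds serially diluted from 2 mM DMSO stocks in half-log steps, six concentrations in triplicate. Coelenterazine-loaded cells received compounds in HEPES assay buffer. Read-out was aequorin calcium luminescence, with desArg10HOE140 standards for basal and partial inhibition. Ki reported.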

B1 bradykinin receptor [2] = biological target: T1, B1 bradykinin receptor; experiment: Displacement of [3H]desArg from human B1 in human WI 38 cells; type: cell-based
In short: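 WI-38 fibroblasts, 50,000/well, grown overnight and primed with IL-1b 100 units/mL for 3 h to induce B1. Binding used ~1 nM [3H]-desArg10kallidin in HEPES/HBSS pH 7.4 with phenanthroline and bacitracin, 1 h at 4 °C, 0.5% final DMSO. Nonspecific binding was defined with 3 µM desArg10kallidin. Cells washed, SDS-solubilized and scintillation counted; logistic fit gave IC50, converted to Ki, ≥3 determinations.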

| Compound | Ki (B1 bradykinin receptor [1]) [nM] | Ki (B1 bradykinin receptor [2]) [nM] |
| --- | --- | --- |
| CC(C)COc1ccc(CN(CC(=O)NCc2ccccc2Cl)S(=O)(=O)c2ccc(CN3CCN(C)CC3)cc2)cc1Cl | 188 | 21 |
| COc1cc(CN(CC(=O)NCc2ccccc2Cl)S(=O)(=O)c2ccc(CN3CCN(C)CC3)cc2)ccc1OCC(C)C | 37 | 11 |
| COc1cc(CN(CC(=O)NCc2ccccc2Cl)S(=O)(=O)c2ccc(CN3CCCCC3)cc2)ccc1OCC(C)C | 267 | 34 |
| O=C(O)CCNC(=O)CN(CCOc1cccc(Cl)c1)S(=O)(=O)c1ccc(Cl)cc1Cl | – | 1090 |
| COc1ccccc1CCNC(=O)CN(CCOc1ccc2c(c1)OCO2)S(=O)(=O)c1ccc(Cl)cc1Cl | – | 210 |
| O=C(O)CCNC(=O)CN(CCOc1ccc2c(c1)CCC2)S(=O)(=O)c1ccc(Cl)cc1Cl | – | 410 |
| COCCCNC(=O)CN(CCOc1ccc2c(c1)CCC2)S(=O)(=O)c1ccc(Cl)cc1Cl | – | 1210 |
| CNC(=O)CN(CCOc1ccc2c(c1)CCC2)S(=O)(=O)c1ccc(Cl)cc1Cl | – | 2200 |
| O=C(O)CCNC(=O)CN(CCOc1ccccc1)S(=O)(=O)c1ccc(Cl)cc1Cl | – | 13000 |
| CC(C)COc1ccc(CN(CC(=O)NCc2ccccc2Cl)S(=O)(=O)c2ccc(CN3CCN(C)CC3)cc2)cc1 | – | 113 |
| COc1cc(CN(CC(=O)NCc2ccccc2Cl)S(=O)(=O)c2ccc(CN3CCOCC3)cc2)ccc1OCC(C)C | 463 | 149 |
| COc1cc(CN(CC(=O)NCc2ccccc2Cl)S(=O)(=O)c2ccc(CN(C)C)cc2)ccc1OCC(C)C | 497 | 93 |
| O=C(O)CCNC(=O)CN(CCOc1ccc2c(c1)OCO2)S(=O)(=O)c1ccc(Cl)cc1Cl | – | 1570 |

— ChEMBL document CHEMBL1139266, “Sulfonamido-aryl ethers as bradykinin B1 receptor antagonists” (Bioorg Med Chem Lett, 2009)
